Measurements as given in article PMC12138178 (The New Phytologist, 2025).

Assays:
MpPR10.5 protein [1] = target: T1, MpPR10.5 protein (Marchantia polymorpha, UniProt A0A2R6WRE7); experiment: Intrinsic tryptophan fluorescence binding assay
T1 sequence (A0A2R6WRE7 1-149): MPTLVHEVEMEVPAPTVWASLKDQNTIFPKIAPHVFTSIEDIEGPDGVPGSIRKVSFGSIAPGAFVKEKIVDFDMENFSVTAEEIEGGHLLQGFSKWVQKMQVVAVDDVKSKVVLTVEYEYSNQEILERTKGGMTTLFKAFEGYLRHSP
In short: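 His-SUMO-tagged PR10 protein, expressed in E. coli Rosetta-Gami 2 and purified by IMAC and size exclusion, used at 1.1 μM in 20 mM Tris pH 8.5, 200 mM NaCl. DMSO stocks of test compound at eight levels (0–20 mM or 0–4 mM) were diluted 10× in buffer and added. Incubated 5 min at 22°C. Excitation 280 nm, emission 340 nm. Six replicates; buffer controls subtracted. |ΔF|/F0 versus concentration was fitted to a one-site specific binding model to give Kd.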

MpPR10.5 protein [2] = target: T1, MpPR10.5 protein; experiment: Naringenin chalcone oxidation assay; assay type: physicochemical; settings: pH 7.5, 30 min
In short: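 Run in 20 mM Tris pH 7.5 or 8.5 with 200 mM NaCl, either as buffer alone or with 15 μM His-SUMO-tagged PR10 protein. A blank was recorded first. Test compound was added from a 1.4 mM DMSO stock to 10 μM final. UV–Vis spectra (190–840 nm, 1 cm path) were taken every 1 min for 30 min, following the 377 and 322 nm peaks.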

SMILES	affinity for MpPR10.5 (in words) (MpPR10.5 protein [1])	Kd (MpPR10.5 protein [1]; Kd (dissociation constant), His-SUMO-MpPR10.5 fusion protein, 20 mM Tris pH 8.5, 200 mM NaCl, 22°C, nd = not detected) [µM]	stability under the experimental conditions (absorption peak at 322 nm) (MpPR10.5 protein [2])
O=C(CCc1ccc(O)cc1)c1c(O)cc(O)cc1O [Phloretin]	high affinity	–	–
O=C1C[C@@H](c2ccc(O)cc2)Oc2cc(O)cc(O)c21 [Naringenin]	–	–	remained completely stable
O=C(/C=C/c1ccc(O)c(O)c1)c1ccc(O)cc1O [Butein]	high affinity	–	–

The remaining lines, values ahead:

affinity for MpPR10.5 (in words) (MpPR10.5 protein [1])	Kd (MpPR10.5 protein [1]; Kd (dissociation constant), His-SUMO-MpPR10.5 fusion protein, 20 mM Tris pH 8.5, 200 mM NaCl, 22°C, nd = not detected) [µM]	stability under the experimental conditions (absorption peak at 322 nm) (MpPR10.5 protein [2])	SMILES
high affinity	–	–	O=C(/C=C/c1ccc(O)cc1)c1ccc(O)cc1O [Isoliquiritigenin]
very low affinity	> 119	–	O=C(O)/C=C/c1ccccc1 [Cinnamic acid]
no affinity	–	–	O=C(O)C=Cc1ccc(O)cc1 [p-Coumaric acid]
